From ChEMBL document CHEMBL1138559, “Synthesis and in vitro anti-HIV evaluation of a new series of 6-arylmethyl-substituted S-DABOs as potential non-nucleoside HIV-1 reverse transcriptase inhibitors” (Eur J Med Chem, 2009) come the findings set out here.

Series [1] can be described thus: Cytotoxicity against human MT4 cells by MTT assay. Type of series: cell-based. In outline: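 Uninfected MT-4 cells run in parallel with the antiviral plates, with serial compound dilutions from DMSO stocks (50 mM or higher), for 4 days at 37 °C. Viability read by MTT. CC50 is the concentration that lowers viability of uninfected cells by 50%.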
In general terms: Formazan colour is commonly taken as a measure of viable cells.

The test system of series [2] is Human immunodeficiency virus 2. The series is described as follows: Antiviral activity against HIV2 ROD infected in human MT4 cells assessed as inhibition of virus-induced cytopathic effect after 4 days by MTT assay. Type of series: functional, organism-based. The following applies: Human immunodeficiency virus 2, ROD, MT4, 96 h. In outline:
(§1)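 MT-4 cells at 1 × 10^5 cells/mL infected at MOI 0.02 (virus stocks titrated in MT-4, as CCID50), then put at once into wells with serial compound dilutions (DMSO stocks, 50 mM or higher). Incubation 4 days, 37 °C. Viable cells counted by MTT. IC50 taken as concentration protecting 50% of infected cells.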
(In general: Protection from cytopathic effect is a common read-out in antiviral testing.)

The nature of series [3]: Selectivity index, ratio of CC50 for human MT4 cells to IC50 for HIV1 3B. Type of series: functional. In outline:
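Ratio CC50/IC50. CC50 comes from MTT viability of uninfected MT-4 cells, and IC50 from MTT protection of HIV-1-infected MT-4 cells (MOI 0.02). Both were read after 4 days at 37 °C in parallel assays.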

In series [4] the test system is Human immunodeficiency virus 1. The series is described as follows: Antiviral activity against HIV1 3B infected in human MT4 cells assessed as inhibition of virus-induced cytopathic effect after 4 days by MTT assay. Type of series: functional, organism-based. The note with it: Human immunodeficiency virus 1, 3B, MT4, 96 h. In outline:
as §1

The CC50 is the concentration giving 50% cytotoxicity. A word on the IC50: it is the concentration needed to halve the response being measured. As to `CCc1c(Cc2cc(C)cc(C)c2)nc(SCc2ccc(OC)cc2)[nH]c1=O`, the CC50 in series [1] was above 317 µM. Besides, the IC50 was above 317 µM in series [2] and 0.12 µM in series [4]. The “Ratio CC50/IC50” value in series [3] is reported as above 2642.

Regarding `COc1ccc(CSc2nc(Cc3cc(C)cc(C)c3)c(C)c(=O)[nH]2)cc1`, the CC50 in series [1] is above 329 µM. Also, the IC50 in series [2] was above 329 µM; in series [4], 1.1 µM. In series [3], the “Ratio CC50/IC50” value is above 299.

`CCc1c(Cc2ccc(Br)cc2)nc(SCc2ccc(OC)cc2)[nH]c1=O` returned a CC50 in series [1] above 281 µM. For the same compound, the IC50 in series [2] and in series [4] was above 281 µM each time.

As for `COc1ccc(CSc2nc(Cc3cccc4ccccc34)c(C(C)C)c(=O)[nH]2)cc1`, the CC50 in series [1] stood at 37.4 µM. Besides, the values for the IC50 in series [2] and in series [4] were above 37.4 µM and 0.21 µM, respectively. Further, in series [3], the “Ratio CC50/IC50” value is on record as 178.

The compound `O=c1[nH]cnc2c1ncn2[C@H]1CC[C@@H](CO)O1` [DIDANOSINE] came in with a CC50 in series [1] of at least 529 µM. Moreover, the results for the IC50 in series [2] and in series [4] were 2.71 µM and 5.37 µM, respectively. Further, the “Ratio CC50/IC50” value in series [3] was “>=98”.

As for `COc1ccc(CSc2nc(Cc3cccc(Br)c3)c(C)c(=O)[nH]2)cc1`, the CC50 in series [1] is above 290 µM. In addition, the figures for the IC50 in series [2] and in series [4] were above 290 µM and 6.42 µM, respectively. Besides, the “Ratio CC50/IC50” value in series [3] is reported as above 45.

As to `CCc1c(Cc2cc(C)cc(C)c2)nc(SCc2ccccc2)[nH]c1=O`, in series [1], the CC50 was above 343 µM. The IC50 in series [2] is above 343 µM; in series [4] it was 0.95 µM. Also, the “Ratio CC50/IC50” value in series [3] is on record as above 361.

`COc1ccc(CSc2nc(Cc3ccc(-c4ccccc4)cc3)c(C)c(=O)[nH]2)cc1` displayed a cytotoxic concentration (CC50) in series [1] of 100 µM. The IC50 in series [2] and in series [4] was above 100 µM throughout. Besides, the “Ratio CC50/IC50” value in series [3] is below 1.

On to `CCc1c(Cc2ccccc2Br)nc(SCc2ccc([N+](=O)[O-])cc2)[nH]c1=O`, for which, in series [1], the CC50 was above 272 µM. In addition, the IC50 is above 272 µM in series [2] and 0.74 µM in series [4]. For the same compound, the “Ratio CC50/IC50” value in series [3] was above 368.

The compound `CCc1c(Cc2cccc3ccccc23)nc(SCc2ccc(OC)cc2)[nH]c1=O` came in with a CC50 in series [1] of 261 µM. Moreover, the IC50 in series [2] was above 227 µM; in series [4], 1.32 µM. Also, in series [3], the “Ratio CC50/IC50” value came to 198.

The compound `Cc1c(Cc2cc(C(F)(F)F)cc(C(F)(F)F)c2)nc(SCc2ccc([N+](=O)[O-])cc2)[nH]c1=O` gave a CC50 in series [1] above 248 µM. For the same compound, the IC50 in series [2] and in series [4] was above 248 µM throughout.

Take `Cc1c(Sc2ccccc2)n(COCCO)c(=O)[nH]c1=O` [HEPT]: the CC50 in series [1] is at most 399 µM. The results for the half-maximal inhibitory concentration (IC50) in series [2] and in series [4] were above 405 µM and 5.06 µM, respectively. Further, in series [3], the “Ratio CC50/IC50” value came to 79.

On to `CCc1c(Cc2cc(C)cc(C)c2)nc(SCc2ccc([N+](=O)[O-])cc2)[nH]c1=O`, for which the CC50 in series [1] was above 305 µM. In addition, the IC50 in series [2] was above 305 µM; in series [4], 0.16 µM. In addition, the “Ratio CC50/IC50” value in series [3] is above 1906.

As for `Cc1c(Cc2cccc(Br)c2)nc(SCc2ccc([N+](=O)[O-])cc2)[nH]c1=O`, the CC50 in series [1] is above 280 µM. Moreover, the IC50 in series [2] was above 280 µM; in series [4] it was 14.2 µM. The “Ratio CC50/IC50” value in series [3] is listed as above 20.

Compound `COc1ccc(CSc2nc(Cc3ccc(Br)cc3)c(C)c(=O)[nH]2)cc1` gave a CC50 in series [1] above 290 µM. For the same compound, the IC50 in series [2] and in series [4] was above 290 µM throughout.

In series [1], `Cc1c(Cc2ccccc2Br)nc(SCc2ccc([N+](=O)[O-])cc2)[nH]c1=O` gave a CC50 of at least 246 µM. Besides, the figures for the IC50 in series [2] and in series [4] were above 246 µM and 1.46 µM, respectively. In addition, the “Ratio CC50/IC50” value in series [3] is on record as “>=168”.

`CCc1c(Cc2ccccc2Br)nc(SCc2ccc(OC)cc2)[nH]c1=O` yielded a CC50 in series [1] of 165 µM. Moreover, the IC50 in series [2] is above 165 µM; in series [4], 0.23 µM. Further, the “Ratio CC50/IC50” value in series [3] was determined as 717.

Turning to `CCc1c(Cc2ccc(-c3ccccc3)cc2)nc(SCc2ccc(OC)cc2)[nH]c1=O`, in series [1], the CC50 is 194 µM. Further, the IC50 in series [2] and in series [4] was above 194 µM each time. Besides, the “Ratio CC50/IC50” value in series [3] is below 1.

`COc1ccc(CSc2nc(Cc3ccccc3Br)c(C)c(=O)[nH]2)cc1` registered a CC50 in series [1] of 179 µM. In addition, the 50% inhibitory concentration (IC50) was above 179 µM in series [2] and 1.04 µM in series [4]. In addition, the “Ratio CC50/IC50” value in series [3] turned out to be 172.

On to `CCc1c(Cc2cccc(Br)c2)nc(SCc2ccc([N+](=O)[O-])cc2)[nH]c1=O`, for which the CC50 in series [1] turned out to be 187 µM. The IC50 in series [2] was above 187 µM; in series [4] it was 1.34 µM. Besides, the “Ratio CC50/IC50” value in series [3] came to 139.6.

The compound `CCc1c(Cc2cccc(Br)c2)nc(SCc2ccc(OC)cc2)[nH]c1=O` registered a cytotoxic concentration (CC50) in series [1] of 201 µM. Further, the results for the IC50 in series [2] and in series [4] were above 201 µM and 0.28 µM, respectively. In addition, in series [3], the “Ratio CC50/IC50” value stood at 718.

In turn, `CCc1c(Cc2cc(C(F)(F)F)cc(C(F)(F)F)c2)nc(SCc2ccc(OC)cc2)[nH]c1=O` had a CC50 in series [1] above 249 µM. In addition, the IC50 is above 249 µM in series [2] and at least 9.47 µM in series [4]. Besides, the “Ratio CC50/IC50” value in series [3] is “<=26”.

Turning to `CCc1c(Cc2c(Cl)cccc2Cl)nc(SCc2ccc([N+](=O)[O-])cc2)[nH]c1=O`, the CC50 in series [1] is above 278 µM. Further, the IC50 was above 278 µM in series [2] and 0.36 µM in series [4]. Also, in series [3], the “Ratio CC50/IC50” value is listed as above 772.

Turning to `Cc1cc(C)cc(Cc2nc(SCc3ccc([N+](=O)[O-])cc3)[nH]c(=O)c2C)c1`, in series [1], the CC50 is above 316 µM. For the same compound, the IC50 was above 316 µM in series [2] and 5.46 µM in series [4]. Moreover, the “Ratio CC50/IC50” value in series [3] is listed as above 58.

In turn, `CCc1c(Cc2c(Cl)cccc2Cl)nc(SCc2ccc(OC)cc2)[nH]c1=O` registered a CC50 in series [1] above 287 µM. The IC50 was above 287 µM in series [2] and 0.16 µM in series [4]. In addition, in series [3], the “Ratio CC50/IC50” value is above 1793.

Consider `COc1ccc(CSc2nc(Cc3cc(C(F)(F)F)cc(C(F)(F)F)c3)c(C)c(=O)[nH]2)cc1`, for which the CC50 in series [1] was above 256 µM. Moreover, the IC50 in series [2] and in series [4] was above 256 µM throughout.

For `CCc1c(Cc2cc(C(F)(F)F)cc(C(F)(F)F)c2)nc(SCc2ccc([N+](=O)[O-])cc2)[nH]c1=O`, the CC50 in series [1] is above 242 µM. The IC50 in series [2] and in series [4] was above 242 µM throughout.
